According to publication PMC7508919 (Molecular Therapy Oncolytics, 2020):
“Also recorded” adds a separate entry of the source.

Columns and labels:
HCC1937 cells [1] = assay: Transwell migration assay, HCC1937; type: cell-based; conditions: 12 h, Figure S4
HCC1937 cells [2] = assay: Transwell invasion assay, HCC1937; type: cell-based; conditions: Matrigel-coated Transwell, 48 h, Figure S4
In short: (§1)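 Cells (2 × 104) were seeded in serum-free medium with serially diluted test peptide or scrambled peptide into Matrigel-coated upper Transwell chambers. The lower chamber held 10% FBS medium as chemoattractant. Incubation ran 48 h at 37°C, 5% CO2. Non-invaded cells were removed. Invaded cells were methanol-fixed for 10 min, stained with hematoxylin for 30 min, and counted. Three independent experiments, mean ± SD.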

MDA-MB-231 cells [3] = assay: Cell-cycle distribution by flow cytometry; type: cell-based; conditions: 24, 48 or 72 h, PI staining, Figure 3C
In short: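 MDA-MB-231 cells (DMEM, 10% FBS, 37°C, 5% CO2) are treated with serially diluted test peptide for 24, 48 or 72 h. Cells are stained with propidium iodide for 30 min at room temperature in the dark. Flow cytometry gives the percentages in G0/G1, S and G2/M. Mean ± SD of three independent experiments; one-way ANOVA versus control phases.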

[4] = Body weight of nude mice, HCC1937 model; type: in vivo, nude BALB/c mice; conditions: i.p. daily, 25 days, Figure S5E
In short: (§2)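 Female nude BALB/c mice, 4–6 weeks old, were randomised into five groups. Each received MDA-MB-231-tomato or HCC1937-tomato cells (7 × 106 in 100 μL PBS) s.c. into the left axilla. Serially diluted test peptide or scrambled peptide was given i.p. daily for 25 days. Body weight and tumor size were recorded every 3 days, with volume = length × width² × 0.5. IVIS imaging was done twice weekly. Tumors were weighed at sacrifice.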

GPR1 [5] = target: T1, GPR1 (Homo sapiens, UniProt P46091); assay: Immunofluorescence colocalization of FITC-LRH7-G5 with GPR1; type: cell-based; conditions: breast cancer cells; 1 μM FITC-labeled peptide, 2 h at RT, confocal microscopy
T1 sequence (P46091 1-355): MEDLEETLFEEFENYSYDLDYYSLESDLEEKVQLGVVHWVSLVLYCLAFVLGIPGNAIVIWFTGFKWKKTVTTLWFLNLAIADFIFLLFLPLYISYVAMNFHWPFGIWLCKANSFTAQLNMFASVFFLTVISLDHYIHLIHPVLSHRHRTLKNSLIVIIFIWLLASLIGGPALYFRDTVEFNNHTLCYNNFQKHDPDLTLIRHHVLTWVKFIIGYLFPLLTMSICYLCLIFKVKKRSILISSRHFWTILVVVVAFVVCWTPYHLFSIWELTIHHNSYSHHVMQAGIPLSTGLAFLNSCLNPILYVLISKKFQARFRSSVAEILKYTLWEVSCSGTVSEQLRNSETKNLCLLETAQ

GPR1 [6] = assay: Calcium mobilization assay, GPR1-expressing cells; type: cell-based, human; conditions: Fluo-4 NW, Figure 2D
In short: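 HEK293 cells stably transfected with human GPR1 (pcDNA3.0 vector, G418 resistance), with empty-vector HEK293 as control, grown in DMEM with 10% FBS. […] Fluo-4 NW dye is used following the kit instructions. Reported as mean ± SD of three independent experiments.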

T47D cells = assay: MTT cell viability / proliferation, T47D; type: cell-based; conditions: 1 nM–100 μM, 24, 48 or 72 h, 0.04% FBS, Figure 3A
In short: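 T47D cells were maintained in RPMI with 10% FBS. Log-phase cells were seeded at 5 × 10^3 cells/well for 24 h, then starved in 0.04% FBS medium for 12 h. Serial dilutions of test peptide or scrambled peptide in 0.04% FBS medium were added for 24, 48 and 72 h before MTT read-out. Three independent experiments, mean ± SD. One-way ANOVA versus 0 μM at each time point.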

MDA-MB-231 cells [7] = assay: Transwell migration assay, MDA-MB-231; type: cell-based; conditions: 0.1 μM to 10 μM, 12 h, Figure 4
In short: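 Uncoated Transwell chambers were used. MDA-MB-231 cells were placed in the upper chamber in FBS-free medium with test peptide or scrambled peptide. The lower chamber held 10% FBS medium. Incubation ran 12 h at 37°C, 5% CO2. Unmigrated cells were wiped off. Migrated cells were methanol-fixed for 10 min, hematoxylin-stained for 30 min at RT, and counted by inverted microscopy. Three independent experiments, mean ± SD.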

MDA-MB-231 cells [8] = assay: MTT cell viability / proliferation, MDA-MB-231; type: cell-based; conditions: 1 nM–100 μM, 24, 48 or 72 h, 0.04% FBS, Figure 3A
In short: (§3)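 Log-phase cells (DMEM, 10% FBS) are seeded at 5 × 10^3 cells/well for 24 h, then starved 12 h in 0.04% FBS medium. Serially diluted test peptide or scrambled peptide is added in the same medium. Viability is read by MTT at 24, 48 and 72 h. Mean ± SD of three independent experiments; one-way ANOVA versus 0 μM at each time.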

HCC1937 xenograft = HCC1937 xenograft in nude mice; type: in vivo, nude BALB/c mice; conditions: i.p. daily, 25 days, n=5
In short: as §2

MDA-MB-231 xenograft = MDA-MB-231 xenograft in nude mice; type: in vivo, nude BALB/c mice; conditions: MDA-MB-231 nude mice; i.p. daily, 25 days; n = 5–6 per group
In short: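 Female nude BALB/c mice, 4–6 weeks old, receive 7 × 10^6 MDA-MB-231-tomato cells in 100 μL PBS subcutaneously into the left axilla. Serially diluted test peptide or scrambled peptide is injected i.p. daily. Body weight and tumor size are recorded every 3 days, with volume = length × width² × 0.5, and IVIS bioluminescence is imaged twice weekly. Tumors are weighed at sacrifice; mean ± SD.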

HCC1937 cells [9] = assay: MTT cell viability / proliferation, HCC1937; type: cell-based; conditions: 1 nM–100 μM, 24, 48 or 72 h, 0.04% FBS, Figure 3A
In short: as §3

MDA-MB-231 cells [10] = assay: Colony formation assay, MDA-MB-231; type: cell-based; conditions: 1 month of treatment, Figure 3B
In short: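 MDA-MB-231-tomato cells were seeded at 1 × 10^3 cells/well in 6-well plates. They were exposed to indicated concentrations of test peptide or scrambled peptide. Fluorescent colonies were counted under a fluorescence microscope.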

PI3K/AKT pathway = assay: Western blot of PI3K/AKT pathway; type: cell-based
tumor tissue [11] = assay: Histology/IHC of tumor tissue; type: in vivo, nude BALB/c mice
In short: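 Xenograft tumors were fixed in 4% PFA overnight, paraffin-embedded and sectioned. Sections were H&E-stained (×200, ×400) or immunostained for Ki-67, PCNA and vimentin using an IHC kit (×200). Groups were test peptide- or scrambled peptide-treated mice.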

HEK293 pcDNA cells = assay: Calcium mobilization assay, HEK293 pcDNA cells; type: cell-based; conditions: Fluo-4 NW, Figure 2D
In short: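 Stably transfected HEK293 cells carrying empty pcDNA3.0 vector (G418 resistance) served as the control line. Intracellular calcium was read with Fluo-4 NW dye following the kit protocol. Human recombinant chemerin was the agonist and test peptide the antagonist. Three independent experiments, mean ± SD.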

TNBC cells = assay: Western blot of cell-cycle, apoptosis and invasion proteins; type: cell-based; conditions: immunoblot, Figure 4D
MDA-MB-231 cells [12] = assay: Apoptosis by Annexin V/PI flow cytometry; type: cell-based; conditions: 24, 48 or 72 h, Annexin V-FITC/PI, Figure 3D
In short: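 MDA-MB-231 cells were grown in DMEM with 10% FBS at 37°C and 5% CO2. They were treated with serial dilutions of test peptide or scrambled peptide, then stained with FITC-Annexin V and PI for flow cytometry. Annexin V+/PI− (early) plus Annexin V+/PI+ (late) cells were scored as apoptotic. Three independent experiments, mean ± SD, one-way ANOVA.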

[13] = Body weight of nude mice, MDA-MB-231 model; type: in vivo, nude BALB/c mice; conditions: MDA-MB-231 nude mice; i.p. daily, 25 days; Figure 5F
In short: as §2

GPR1 [14] = assay: Phage clones binding to GPR1 by ELISA; set-up: species or system human; conditions: versus HEK293 pcDNA cells, Figure 2A
In short: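 A Ph.D.-7 library (diversity 2.8 × 109) was precleared, then panned for five rounds over stable GPR1-overexpressing HEK293 cells (2 × 10^5/well, seeded 24 h). Eluted clones were serially diluted and incubated with GPR1-overexpressing or empty-vector HEK293 cells. Phage ssDNA was then sequenced.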

tumor tissue [15] = assay: TUNEL assay of tumor tissue; type: in vivo, nude BALB/c mice; conditions: Figure 6C
In short: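 Xenograft tumor tissue was fixed in 4% PFA overnight and paraffin-embedded. Apoptotic cells in sections were detected with a FragEL DNA fragmentation kit (TUNEL) and imaged at ×200. Tumors came from test peptide- or scrambled peptide-treated mice.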

MDA-MB-231 cells [16] = assay: Transwell invasion assay, MDA-MB-231; type: cell-based; conditions: Matrigel-coated Transwell, 48 h, Figure 4
In short: as §1

GPR1 [17] = target: T1, GPR1; conditions: cited from earlier work
[18] = system: receptors CMKLR1 and GPR1; conditions: comparison of the two receptors; cited from earlier work
GPR1 [19] = assay: cAMP assay; type: cell-based, human; conditions: 10 nM huChemerin, 10 μM forskolin, 30 min at 37°C; mean ± SD, three independent experiments
In short: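 Stable GPR1-transfected and empty-vector HEK293 cells are seeded at 5 × 10^3 cells/well for 24 h. Cells are then exposed to serial dilutions of test peptide alone, forskolin plus chemerin, or forskolin, chemerin and peptide combined. cAMP is measured with a commercial kit.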

[20] = Gi class of heterotrimeric G proteins

Substance: MPRLPPA [LRH7-G5]
- effect on migration (HCC1937 cells [1]): significantly suppressed
- effect on invasion (HCC1937 cells [2]): significantly suppressed
- cell-cycle arrest (MDA-MB-231 cells [3]): arrested MDA-MB-231 cells at the G0/G1 phase boundary
- body weight [4]: did not affect body weight
- colocalization with GPR1 (GPR1 [5]): marked colocalization with GPR1
- effect on chemerin-induced calcium mobilization (GPR1 [6]): significantly decreased chemerin-induced calcium mobilization
- effect on cell growth (MTT) (T47D cells): little effect
- effect on migration (MDA-MB-231 cells [7]): significantly suppressed; also recorded: decreased migration
- effect on cell growth (MTT) (MDA-MB-231 cells [8]): significantly suppressed cell growth in a dose-dependent manner
- tumor volume (HCC1937 xenograft; compared with control group): markedly decreased
- tumor weight (HCC1937 xenograft; compared with control group): markedly decreased
- tumor growth (HCC1937 xenograft; dose-dependent, bioluminescence): substantially suppressed tumor growth
- tumor burden (HCC1937 xenograft): reduced the tumor burden in a dose-dependent manner
- tumor burden (MDA-MB-231 xenograft): reduced the tumor burden in a dose-dependent manner
- effect on cell growth (MTT) (HCC1937 cells [9]): significantly suppressed cell growth in a dose-dependent manner
- effect on colony formation (MDA-MB-231 cells [10]): validated by colony formation assays
- effect of peptide in coculture with AKT phosphorylation activator SC-79 (PI3K/AKT pathway; cocultured with SC-79): enhanced by the AKT agonist
- effect of peptide in coculture with PI3K inhibitor wortmannin (PI3K/AKT pathway; cocultured with wortmannin): weakened by the PI3K inhibitor
- phosphorylation of AKT (PI3K/AKT pathway; immunoblot): significantly decreased
- phosphorylation of ERK (PI3K/AKT pathway; immunoblot): significantly decreased
- tumor necrosis (H&E) (tumor tissue [11]; H&E staining, Figure 6A): exhibited cellular necrosis
- tumor cell growth (Ki-67, PCNA, vimentin staining) (tumor tissue [11]; IHC staining of Ki-67, PCNA, and vimentin, Figure 6B): decreased cell growth
- effect on calcium mobilization in HEK293 pcDNA cells (HEK293 pcDNA cells): did not affect
- Bcl-2 level (TNBC cells; apoptosis regulator): decreased
- Stat3 level (TNBC cells; apoptosis regulator): decreased
- cyclin D level (TNBC cells; cell-cycle-related protein): decreased
- MMP-2 level (TNBC cells; invasion-related): decreased
- MMP-9 level (TNBC cells; invasion-related): decreased
- N-cadherin level (TNBC cells; invasion-related): decreased
- Snail level (TNBC cells; invasion-related): decreased
- vimentin level (TNBC cells; invasion-related): decreased
- induction of apoptosis (MDA-MB-231 cells [12]): induced their apoptosis
- mean body weight [13]: did not change significantly
- binding affinity of phage clones to GPR1 (GPR1 [14]): highest affinity
- cellular apoptosis in tumor (TUNEL) (tumor tissue [15]): increase in cellular apoptosis; also recorded: induces apoptosis in tumors
- effect on invasion (MDA-MB-231 cells [16]): significantly suppressed

Substance: chemerin: human recombinant chemerin, R&D Systems; chemokine-like adipokine, GPR1 ligand
- cAMP accumulation on GPR1 activation (GPR1 [17]; [20]): inhibition of cyclic adenosine monophosphate (cAMP) accumulation
- p42-p44 MAP kinases phosphorylation on GPR1 activation (GPR1 [17]; [20]): phosphorylation of the p42-p44 MAP kinases
- intracellular calcium release on GPR1 activation (GPR1 [17]): intracellular calcium release
- binding affinities for CMKLR1 and GPR1 [18]: similar
- effect on forskolin-induced cAMP release (GPR1 [19]): suppressed forskolin-induced cAMP release
